Source: PubChem
A selection: hits, their analogues and other compounds. The true share with any hit is near 1.8%.
M4 ag – agonists of human muscarinic M4 receptor (CHRM4); activation, % at 3 µM; CHO-K1 hM4/Gqi5, Fluo-8 calcium fluorescence; vehicle 0%, full acetylcholine response 100%; AID 624127; P08173; 360,000 compounds, 0.14% hits;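 active means activation above the run mean over all test wells plus 3 SD, cut at about 32% in these data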;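 further: peak over basal fluorescence ratio per well then scaled between controls; 0% = DMSO wells and 100% = acetylcholine at EC100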
CHRM5 PAM – CHRM5 positive allosteric modulation; P08912; CHO-K1 hM5, Fluo-8 calcium, ACh EC20 PAM; 0% = ACh EC20, 100% = ACh EC100; activation, % at 3 µM; 360,000 compounds, 0.3% hits; AID 624038;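 active means activation above the run cutoff, the mean activation of all test compounds plus 3 SD, cut at about 18% in these data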
Target sequence (P08912 whole entry, looked up): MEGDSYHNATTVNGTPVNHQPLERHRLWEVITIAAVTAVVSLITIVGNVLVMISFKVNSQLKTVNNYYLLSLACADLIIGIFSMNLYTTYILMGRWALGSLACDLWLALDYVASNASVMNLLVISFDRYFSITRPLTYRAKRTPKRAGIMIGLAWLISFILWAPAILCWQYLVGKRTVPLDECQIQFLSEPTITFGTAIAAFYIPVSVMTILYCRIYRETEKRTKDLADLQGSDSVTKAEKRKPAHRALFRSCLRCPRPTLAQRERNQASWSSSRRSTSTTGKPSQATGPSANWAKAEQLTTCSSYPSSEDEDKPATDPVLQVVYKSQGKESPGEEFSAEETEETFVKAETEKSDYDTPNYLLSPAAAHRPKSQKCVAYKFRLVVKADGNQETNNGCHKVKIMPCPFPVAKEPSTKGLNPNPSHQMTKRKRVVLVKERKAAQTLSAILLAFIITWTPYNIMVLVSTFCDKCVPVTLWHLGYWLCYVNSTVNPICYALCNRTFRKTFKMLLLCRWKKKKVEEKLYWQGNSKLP
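System: CHO-K1 cell line with stable human muscarinic M5 receptor expression | Also added: EC20 acetylcholine as agonist stimulus | Compound: One concentration, 3 µM final (nominal) | Timing: Fluo-8 loading 80 min at 37 °C plus 30 min room temperature | Measured by: Fluo-8 calcium dye fluorescence, kinetic read | Read-out basis: % activation, ACh-normalized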
CHRM4 PAM – potentiates acetylcholine response at human M4 receptor. P08173. CHO-K1 hM4/Gqi5, Fluo-8 calcium fluorescence, ACh EC20; 0% = ACh EC20, 100% = maximal ACh. activation, % at 3 µM. 360,000 compounds, 0.4% hits. AID 624126;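 active means activation above its plate's cutoff, the mean activation of sample wells plus 3 SD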
CHRM5 antagonist – CHRM5 antagonism in calcium assay; inhibition, % at 3 µM; 360,000 compounds, 0.59% hits; P08912; CHO-hM5 cells, Fluo-8 calcium fluorescence, ACh EC80;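 active means inhibition above a per-plate cutoff, the mean of that plate's test compounds plus 3 SD, cut at about 27% in these data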;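 further: 0% = acetylcholine EC80 with DMSO and 100% = DMSO without agonist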
M5 ag – CHRM5 agonism in calcium assay | CHO-K1 hM5 cells, Fluo-8 calcium fluorescence; 0% DMSO wells, 100% maximal acetylcholine response | P08912 | 360,000 compounds, 0.19% hits | activation, % at 3 µM;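 active means activation above the run's mean over test compounds plus 3 SD, cut at about 23% in these data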;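 further: signal is peak over basal fluorescence ratio across the kinetic read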
M4 antag – antagonists of human muscarinic M4 receptor (CHRM4) | P08173 | CHO-hM4 cells, ACh EC80, Fluo-8 calcium fluorescence | inhibition, % at 3 µM | 360,000 compounds, 0.73% hits | AID 624125;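 active means inhibition above its plate's cutoff, the mean inhibition of sample wells plus 3 SD, cut at about 27% in these data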;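 further: 0% = acetylcholine EC80 with DMSO and 100% = DMSO without agonist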
Numbers without * were called inactive.

SMILES	M4 ag	CHRM5 PAM	CHRM4 PAM	CHRM5 antagonist	M5 ag	M4 antag
O=C(CONS(=O)(=O)c1ccc(Cl)cc1)NCCNc1ncc(C(F)(F)F)cc1Cl	6	-8	7	13	3	-6
COc1cc([N+](=O)[O-])ccc1NC(=O)NCC1CCN(Cc2ccc(Cl)cc2)CC1	29	-23	-20	17	-5	32*
CCN(CC)CCNC(=O)c1ccc(NC(=O)c2cccc(S(=O)(=O)N3c4ccccc4CC3C)c2)cc1 (stereo not drawn)	1	-15	-16	98*	-8	97*
COCCNC(=O)CN1N=C(c2ccc(C)cc2)CCC1=O	0	-2	-2	4	-2	1
CN(CCCC1CCCC1)C(=O)c1cc(COc2ccc(F)cc2F)on1	1	-9	-7	7	-4	-3
O=C(Cn1c(NCCO)nc2ccccc21)Nc1ccc2c(c1)OCCCO2	0	1	11	3	2	-4
COc1ccc(N2CCN(c3ncnc4c3[nH]c3ccccc34)CC2)cc1	23	-21	-11	28*	8	28*
NN=C1c2ccccc2C(=O)C1C(=O)C(c1ccccc1)c1ccccc1 (stereo not drawn)	13	-24	-8	38*	56*	22
O=C(CN(Cc1ccccc1)C(=O)c1csnn1)NCc1ccc2c(c1)OCO2	7	28*	3	14	5	-17
C=CCCC(=O)NC1CC(C)(C)Cc2c1cnn2-c1ccc(OC)cc1 (stereo not drawn)	0	0	-5	-9	3	-2
CS(=O)(=O)c1ccc(Cl)c(NC(=O)COC(=O)c2ccc(F)cc2Cl)c1	0	18*	5	-4	5	2
COc1ccccc1CNC(=O)C1(C)CCN1Cc1ccc2ccccc2c1 (stereo not drawn)	8	-8	-9	8	-2	3
C[N+](C)(C)CCN1C(=O)c2ccccc2C1=O	1	8	18	-5	-3	-5
O=C1NC[C@@H](CCCCN2C[C@H](Cc3ccc(O)cc3)N(CC3CCCCC3)C(=O)C2=O)N(CCC2CCCCC2)C1=O	71*	-6	8	3	37*	-5
COc1cc(SC)ccc1C(=O)NCCc1c[nH]c2ccccc12	7	-4	-8	6	-2	4
Cc1nc2scc(-c3ccc(C(C)(C)C)cc3)c2c(=O)n1N	15	-19	-15	33*	4	9
COc1ccc(Nc2ncc(C(=O)N3CCN(Cc4ccccc4)CC3)c3ccccc23)cc1	23	-19	-28	20	4	28*
Cc1nnc(SCCn2c(N3CCCC(C)C3)nc3c2c(=O)[nH]c(=O)n3C)s1 (stereo not drawn)	1	19*	8	-15	3	16
COc1ccc(-c2sc3cc4c(cc3c2C#Cc2ccc(N)cc2)OCO4)cc1	2	10	19	3	26*	5
CCN(CC)S(=O)(=O)c1ccc(/C=C/C(=O)OCC(=O)NNC(=O)c2ccc(OC)cc2)cc1	3	0	0	-1	1	2
CSc1cccc(NC(=O)Nc2ccc(Cl)cc2)c1	9	-15	-9	31*	8	9
Cc1onc(-c2c(F)cccc2Cl)c1C(=O)Nc1cc(S(=O)(=O)N2CCCCC2)ccc1O	24	-39	-14	20	-2	27*
Cc1cc(OC(F)F)ccc1NC(=O)Nc1ccc([N+](=O)[O-])cc1	13	-16	3	27*	5	-1
CC(=O)Nc1ccc(NS(=O)(=O)c2cccc3nonc23)cc1	2	4	-3	-7	-2	-25
CCOC(=O)C1=C(COC(=O)c2ccc(Br)c(S(=O)(=O)N3CCOCC3)c2)NC(=O)NC1C (stereo not drawn)	14	-18	6	3	5	-12
SMILES	M4 ag	CHRM5 PAM	CHRM4 PAM	CHRM5 antagonist	M5 ag	M4 antag
COC(=O)[C@@]1(Cc2ccc(OC)cc2)[C@@H]2C(=CC(=O)[C@H]2CC(=O)C(=O)N2CCCC2)CN1C(=O)c1ccccc1	2	19*	15	-9	0	-22
COC(=O)c1ccc2c(c1)C(C)(C)C(/C=C/c1ccccc1O)=[N+]2C	7	9	-10	4	23*	2
N#C/C(=C\c1ccc(N2CCOCC2)o1)C(=O)NCCc1ccccc1	34*	-23	-13	16	47*	3
O=c1[nH]c(C2CCCN(S(=O)(=O)c3ccccc3Cl)C2)nc2c1nnn2Cc1ccc2c(c1)OCCO2 (stereo not drawn)	3	-3	-8	-6	-6	-9
Cc1ccc(C(=O)c2ccc([N+](=O)[O-])cc2)cc1	-2	2	2	-3	-6	-6
CC(C)CC(=O)Nc1ccc(S(=O)(=O)N2CCCC2)cc1	1	-3	-6	28*	-5	9
NC(c1csc(Nc2ccc(C(=O)NCCO)cc2)n1)C1CCCCC1 (stereo not drawn)	0	0	2	-3	2	-6
CC(=O)OCCCNc1cc(Sc2ccc(Cl)cc2)c2nonc2c1[N+](=O)[O-]	1	12	22*	0	0	17
CC(C(=O)O)n1c(-c2ccn[nH]2)n[nH]c1=S (stereo not drawn)	0	1	7	-4	-3	-4
O=C(Nc1c2c(nn1-c1ccc(Cl)cc1)CS(=O)(=O)C2)c1ccccc1	0	-3	-2	11	-2	4
NS(=O)(=O)c1ccc(NC(=O)/C=C/c2cn(-c3ccccc3)nc2-c2cccc(Cl)c2)cc1	1	7	-4	4	-1	-2
CC1Cc2ccccc2C(CCc2ccccc2)=N1 (stereo not drawn)	2	2	0	4	-7	-3
Cc1ccc(NC(=O)c2cccnc2)c([N+](=O)[O-])c1	0	-3	0	6	-1	-4
CCOC(=O)[C@]12CCCC=C1N(Cc1ccccc1)C(=O)[C@H](CC(=O)N1CCCCCC1)C2	2	-1	1	-3	1	-8
O=C(Nc1ccc(F)cc1)C1CCCN1S(=O)(=O)c1ccc(Br)cc1 (stereo not drawn)	3	5	25*	0	-3	-9
CC(C)(C)n1nnnc1C(c1ccccc1)N1CCN(c2ncccc2C(F)(F)F)CC1 (stereo not drawn)	10	-6	-9	2	1	-1
CNc1sc(C(=O)c2ccccc2F)c(N)c1-c1nc2ccccc2s1	3	7	22	4	2	34*
COc1ccc(-n2nnnc2C(c2cc3ccccc3o2)N2CCN(C/C=C/c3ccccc3)CC2)cc1 (stereo not drawn)	1	-22	-12	36*	-6	7
COc1cccc(-c2nc(-c3cccc(C)c3)nc3cc(Cl)ccc23)c1	-1	1	7	-1	1	-13
C[C@H](OC(=O)c1[nH]cnc1C(=O)N1CCN(C(=O)OC(C)(C)C)CC1)c1ccccc1	1	0	3	11	-3	-7
